Bioassay records from PubChem BioAssay.
The list is not random: actives were taken first. Their share in the collection is about 3.9%.
HSF1 activator: increases HSF-1 driven luciferase reporter signal. AID 504408. NIH3T3-HGL HSF-1 luciferase reporter, MG132, 8 h; 100% = twice DMSO control signal. activation, % at 9 µM. 300,000 compounds, 1.7% hits;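 active means mean replicate activation of at least 50% with a set share of replicates each reaching 50%; inconclusive means only one of those two conditions met; inactive means mean below 50% and too few replicates reaching it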
HSF1 inh: HSF1 inhibition; NIH3T3-HGL HSE-luciferase, MG132-induced, luminescence 8 h; active compounds read low; AID 2098; 300,000 compounds, 0.77% hits; activity change, negative = inhibition, % at 7.5 µM (by protocol);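 active means more than half of replicate wells show activity change below -50%, luminescence cut by over half; inconclusive means some wells, but at most half, below -50%; inactive means no replicate well below -50%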;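 further: luciferase reports HSF-1 transcriptional activity via heat shock element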
core dimer inh: HCV core protein dimerization inhibition; TR-FRET GST/Flag-core106 dimerization, 1536-well; inhibition, % at 5 µM; 300,000 compounds, 0.33% hits; AID 1899;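 active means inhibition above the mean of all tested compounds plus 3 SD, set per screening campaign, cut at about 45% in these data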
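Test system: GST/Flag-tagged HCV core106 proteins; Medium: KF-containing HEPES buffer, pH 7.45, DTT, CHAPS, BSA; Times: compound-protein-antibody incubation 4 h at 22.5 °C; Detection: TR-FRET 671 and 617 nm emission; Benchmarks: wells lacking GST-core106 and wells with excess unlabelled core106.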
HCV NS3 hel inh: HCV NS3 helicase inhibition | 290,000 compounds, 0.56% hits | inhibition, % at 10.9 µM | AID 1800 | NS3 helicase DNA unwinding, Cy5 molecular beacon fluorescence;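 active means inhibition above the mean of all tested compounds plus 3 SD, set per campaign, cut at about 35% in these data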
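System: HCV NS3 helicase fragment; control set: DMSO and thioflavine S; technique: Cy5 fluorescence at 0 and 60 min, beacon hairpin quenching; reagent: beacon DNA duplex substrate plus ATP; replicates: singlicate; schedule: 1 h reaction at 25 °C, ATP-initiated; medium: MOPS buffer pH 6.5 with MgCl2, DTT, Tween20, BSA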
DNA FID counter: fluorescent intercalator displacement, NS3 helicase counter-screen | DNA fluorescent intercalator displacement, fluorescence | inhibition, % at 7.9 µM | 290,000 compounds, 0.17% hits; in the data active means inhibition above about 37%;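 further: higher means more ethidium bromide displaced from hairpin DNA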
HSP90 refold inh: blocks HSP90-mediated luciferase refolding in reticulocyte lysate; inhibition, % at 5.6 µM; 290,000 compounds, 0.91% hits; Rabbit reticulocyte lysate, luciferase refolding luminescence, 3 h;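 active means inhibition above the screen-wide mean plus 3 SD, computed separately per campaign, cut at about 16% in these data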;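 further: inhibitors lower the luminescence because luciferase stays unfolded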
Large screens that a line does not name were inactive.

COc1ccc2cc1Oc1ccc(cc1)CC1c3c(cc(OC)c4c3Oc3cc5c(cc3O4)CCNC5C2)CCN1C (centres undefined)	DNA FID counter 81
O=C(COC(=O)CC1c2ccccc2CCN1S(=O)(=O)c1ccccc1)Nc1ccccc1 (centres undefined)	HSF1 activator 57.9
Cc1cc(C)n(C(=O)CNC(=O)CCc2ccccc2)n1	none
CCOc1c2ccc(C(=O)NCc3ccccc3OC)cc2nn1CC	HSF1 inh -66
CSc1cccc(CN2CCCC(CNC(=O)c3ccc(F)cc3)C2)c1 (centres undefined)	none
Fc1ccccc1CSc1nc2ncc(Br)cc2[nH]1	none
Brc1ccccc1-c1nnc(SCc2nc3ccccc3s2)o1	HSF1 activator 54.5
CCCn1c(C)cc(C(=O)COc2ccc(-c3nnco3)cc2)c1C	HSP90 refold inh 16.4 (no result: HSF1 activator, HSF1 inh)
O=C(COc1ccc(/C=N/NC(=O)c2ccccc2O)cc1)Nc1ccc([N+](=O)[O-])cc1	core dimer inh 50.1 (no result: HSF1 activator, HSF1 inh)
COc1ccccc1/C=c1\sc2nc(-c3ccco3)nn2c1=O	core dimer inh 57.3
CC1CCN(c2nc(N(C)c3ccccc3)nc(N)c2[N+](=O)[O-])CC1	HSF1 activator 67
Cc1cc(/C=C(\C#N)C(=O)Nc2ccccc2F)c(C)[nH]1	HSF1 activator 60
Cc1ccc(N2NC(=O)/C(=C/c3ccc(-c4ccc(Cl)c(C(=O)O)c4)o3)C2=O)cc1	none
CCN(CC)c1ccc([N+](=O)[O-])cc1C(=O)N1CCOCC1	HSF1 activator 55
CN(C)c1ccc(/C=N\Nc2nc(-c3ccccc3)cc(=O)[nH]2)cc1	HSF1 inh -73
CN(C(=O)C1CCC(=O)N(CCc2ccc(Cl)cc2)C1)C1CCOCC1 (centres undefined)	none
Cc1nn2cc(-c3ccc(-c4ccccc4)cc3)nc2s1	none
Cn1cc(Br)c(C(=O)N/N=C/c2cc3ccccc3nc2Cl)n1	none (no result: HSF1 activator, HSF1 inh, core dimer inh)
Cc1ccc(CNc2c(C=O)c(=O)[nH]c3ccccc23)cc1	HSF1 activator 63
Cc1cc(C(=O)NC2CCCN(Cc3ccc(Cl)cc3)C2)n(C)n1 (centres undefined)	HSF1 inh -85 (no result: core dimer inh)
CCc1ccccc1NC(=O)COc1cccc(-n2cnnn2)c1	none
Cc1cc(C)n2nc(-c3cccc(Br)c3)cc2n1	none
CC(C)c1nc(SCC(=O)Nc2ccc([N+](=O)[O-])cc2Br)n[nH]1	none
C/C(=N\NC(=O)c1ccccn1)C12CC3CC(CC(C3)C1)C2	none
Fc1ccc(-n2cc(CNCCc3ccccn3)c(-c3ccccc3Cl)n2)cc1	HSF1 inh -52
Cc1cc(C)c(S(=O)(=O)Nc2ncn[nH]2)c(C)c1	none (no result: core dimer inh)
O=C(CC12CC3CC(CC(C3)C1)C2)N/N=C/c1ccncc1	none
COc1ccc(NC(=O)N2CCCC2C(=O)NCc2ccc(F)cc2)cc1 (centres undefined)	none
CCCSc1nc(C)nc2c1c(=O)n(C)c(=O)n2C	none (no result: HSF1 activator, HSF1 inh, core dimer inh)
COc1ccc(NC(=O)c2cccc(-c3ccc(O)cc3)c2)cn1	none
COC(=O)c1cc(=O)n(-c2ccc(F)cc2)c(=Nc2ccc(F)cc2)s1	HSF1 activator 57
Cc1sc(NC(=O)c2ccccc2F)c(CN2CCCCC2)c1C	HSF1 activator 58
Brc1ccc(/C=N/Nc2nc3ccccc3o2)cc1	HSF1 activator 63
Cc1ccc(N(Cc2cc3ccc(C)cc3[nH]c2=O)C(=O)c2cccs2)cc1	HSF1 inh -85.0
COc1ccc(OCCCCc2c(C)n[nH]c2C)cc1	none (no result: HCV NS3 hel inh, DNA FID counter, HSP90 refold inh)
O=C(CCl)Nc1sccc1C(=O)c1ccccc1	HSF1 activator 61.1 (no result: HCV NS3 hel inh, DNA FID counter, HSP90 refold inh)
CC(C)C[C@H]1CN=C(Nc2ccccc2)N1CC1CCC(C)CC1 (some centres undefined)	none
Cc1cc2oc3c(c(=O)c2cc1C)C(c1ccc(C(C)C)cc1)N(CCCN1CCOCC1)C3=O (centres undefined)	HSF1 activator 58.3
COc1cc2sc(NC(=O)c3ccco3)nc2cc1Cl	none
COc1ccc(-c2cn3c(C)c(C(=O)NC(C)(C)C)sc3n2)cc1	HSP90 refold inh 45
O=C(CSc1cccc[n+]1[O-])c1cc2ccccc2o1	HSF1 activator 192.1
COc1cc(CCNC(=O)c2cnn3ccccc23)cc(OC)c1OC	none
COc1ccc(C(CC(=O)c2ccc(C)cc2)C(C#N)C#N)cc1OC (centres undefined)	HSF1 activator 73
CSc1ccc(CN(C)Cc2cc(=O)oc3c(C)c(C)ccc23)cc1	HSF1 inh -69
CCn1cc(S(=O)(=O)N2CCN(Cc3ccc(F)cc3)CC2)cn1	none
Cc1[nH]c2ccccc2c1C(C[N+](=O)[O-])c1cccs1 (centres undefined)	HSF1 inh -74.7
CCOc1ccc(NC(=O)c2cccnc2SC)cc1	none
Cc1nc(C)c(-c2ccc(SCc3ccc([N+](=O)[O-])cc3)nn2)s1	HSF1 activator 52.3
CC(=O)c1ccc(N=Nc2ccc(N(C)C)cc2)cc1	none
O=C(Nc1ccc2c(c1)OCCO2)c1cc(F)c(F)cc1Cl	none
O=C(NCCC1CCCCN1S(=O)(=O)c1ccc(Cl)cc1)C(=O)NCc1cccnc1 (centres undefined)	none (no result: HCV NS3 hel inh, DNA FID counter, HSP90 refold inh)
Cc1nc2ccc(S(=O)(=O)NC(C(=O)Nc3nccs3)C(C)C)cc2s1 (centres undefined)	none
O=C(Cc1ccccc1)Nc1cccc(N2C(=O)C=CC2=O)c1	HSF1 inh -62.1
CCCNC(=O)C1CC(=O)N(c2ccc(OCC(=O)Nc3cc(C)cc(C)c3)cc2)C1 (centres undefined)	none (no result: HCV NS3 hel inh, DNA FID counter, HSP90 refold inh)
O=C(c1ccco1)N1CCN(C(=O)N2CCOCC2)CC1	HSF1 activator 71.4
COc1ccc(OC)c(NC(=O)C2CCN(c3ncccn3)CC2)c1	none (no result: HSF1 activator, HSF1 inh)
Cc1cccc(CN2CCC(C(=O)Nc3cccc(-c4cscn4)c3)CC2)n1	HSF1 activator 82
COc1ccc(Cl)cc1NC(=O)c1cc(-c2cc(C)ccc2O)n[nH]1	none
Cc1cc(C)c(S(=O)(=O)c2ccccc2C(=O)O)c(C)c1	HSF1 activator 54
CCN(CC)C(=O)CSc1nsc(SCC(=O)N(CC)CC)c1C#N	none (no result: HSF1 activator, HSF1 inh)
CCCCc1nc2sc3c(SCC(=O)NCc4ccco4)ncnc3c2c2c1CCC2	core dimer inh 105
O=C(CSc1nc2cc(Cl)ccc2s1)NC(=O)NCc1ccco1	core dimer inh 57
Oc1ccc(/C=N/N2CCOCC2)c(O)c1O	none
CCCN(CCC)S(=O)(=O)c1ccc(NC(=O)c2cc(C(=O)OC)cc([N+](=O)[O-])c2)cc1	HSF1 inh -61.2
Cc1ccc2nc(-c3ccc4c(c3)OCCO4)cc(C(=O)O)c2c1	HSF1 activator 52.0
CCOc1ccc2c(c1)-c1c(ssc1=S)C(C)(C)N2	none (no result: HSF1 activator, HSF1 inh)
CC1CCCCN1S(=O)(=O)c1ccc(C(=O)N(CCCN(C)C)c2nc3ccc(Br)cc3s2)cc1 (centres undefined)	DNA FID counter 38.1
Cc1ccccc1NS(=O)(=O)c1ccc(F)cc1	none
CCCNC(=O)c1oc2ccc3c(c2c1C)C(=O)CC(C)(C)O3	HSF1 activator 59.1
